The source of these data is ChEMBL document CHEMBL5329211, “Selective isoxazolopyrimidine PAT1 (SLC26A6) inhibitors for therapy of intestinal disorders” (RSC Med Chem, 2023).

SMILES strings stand for the structures. Activity calls are given as the source filed them. The rule behind the calls is not given here.

Solute carrier family 26 member 6 (Mus musculus), sequence (Q8CIW6 whole entry, looked up): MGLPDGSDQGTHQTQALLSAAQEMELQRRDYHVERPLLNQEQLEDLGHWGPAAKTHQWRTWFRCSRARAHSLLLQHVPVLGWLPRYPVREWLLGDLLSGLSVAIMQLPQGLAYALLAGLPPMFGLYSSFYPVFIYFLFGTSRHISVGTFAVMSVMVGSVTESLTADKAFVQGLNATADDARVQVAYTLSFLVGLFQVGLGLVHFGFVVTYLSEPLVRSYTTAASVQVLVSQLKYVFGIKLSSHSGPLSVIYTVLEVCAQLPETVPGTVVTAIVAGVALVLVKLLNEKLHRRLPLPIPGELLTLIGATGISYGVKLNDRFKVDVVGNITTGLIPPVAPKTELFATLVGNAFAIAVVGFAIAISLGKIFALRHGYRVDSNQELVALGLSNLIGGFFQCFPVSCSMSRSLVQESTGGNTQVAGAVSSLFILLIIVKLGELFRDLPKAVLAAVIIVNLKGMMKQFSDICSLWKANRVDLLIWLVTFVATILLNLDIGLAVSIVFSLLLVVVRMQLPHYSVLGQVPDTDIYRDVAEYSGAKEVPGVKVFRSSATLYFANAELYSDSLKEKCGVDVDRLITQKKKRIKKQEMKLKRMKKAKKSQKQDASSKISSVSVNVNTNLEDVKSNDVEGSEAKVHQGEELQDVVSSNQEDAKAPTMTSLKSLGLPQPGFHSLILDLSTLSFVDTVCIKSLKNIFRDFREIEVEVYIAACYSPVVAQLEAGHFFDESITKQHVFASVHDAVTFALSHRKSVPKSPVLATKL

The first test concerns Mus musculus. In words: In vivo inhibition of PAT1 in intestinal closed-loop CD-1 mouse model assessed as reduction in loop weight/length ratio in ileum measured for 30 mins. The format is functional. In a few lines: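 Mice (wild-type CD1 or homozygous F508del CF, 10-16 wk, both sexes) fasted 24 h with free access to 5% dextrose water. Under isoflurane at 36-38 °C, 2-3 ileal loops (2-3 cm) were tied off and injected with 100 µL PBS pH 7.4 containing 30 µM inhibitor, 10 µM tenapanor or 0.1% DMSO vehicle. Loops removed at 0 or 30 min in separate mice; length and weight measured for fluid absorption. One-way ANOVA with Newman-Keuls.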
Take `CN1Cc2c(Cl)cc(Cl)cc2[C@H](c2cccc(S(=O)(=O)NCCOCCOCCNC(=O)NCCCCNC(=O)NCCOCCOCCNS(=O)(=O)c3cccc([C@@H]4CN(C)Cc5c(Cl)cc(Cl)cc54)c3)c2)C1`: the inhibition result is “Active”.

The next test concerns the target Solute carrier family 26 member 6 (Mus musculus) (UniProt Q8CIW6). The experiment in a line: Inhibition of SLC26A6 (unknown origin) expressed in rat FRT cells coexpressing YFP halide-sensing protein assessed as iodide-chloride exchange at 25 uM incubated for 2 sec by fluorescence quenching analysis relative to control.
In the case of `CCOC(=O)c1nc(NCc2cccc(Br)c2)c2c(-c3ccc(F)cc3)noc2n1`, the inhibition was under 25%.

In the case of `CCOC(=O)c1nc(NCc2ccccc2OCC)c2c(C)noc2n1`, the inhibition was under 25%.

The next test shares this target. The experiment in a line: Inhibition of SLC26A6 (unknown origin) expressed in rat FRT cells coexpressing YFP halide-sensing protein assessed as iodide-chloride exchange incubated for 2 sec by fluorescence quenching analysis.
Take `CCOC(=O)c1nc(NCc2ccc(F)cc2)c2c(C)noc2n1`: the half-inhibitory concentration (IC50) stood at 2300 nM.

On to `CCOC(=O)c1nc(Nc2ccccc2C)c2c(C)noc2n1`, for which the IC50 was 3700 nM.

Consider `CCOC(=O)c1nc(NCc2cccc(Br)c2)c2c(C)noc2n1`, for which the IC50 was 1100 nM.

Consider `CCOC(=O)c1nc(NCc2cccc(OC)c2)c2c(C)noc2n1`, for which the IC50 stood at 4400 nM.

For the compound `CCOC(=O)c1nc(NCc2ccccc2OC)c2c(CC)noc2n1`, the IC50 amounted to 1900 nM.

On to `CCOC(=O)c1nc(Nc2cccc(C)c2C)c2c(C)noc2n1`, for which the 50% inhibitory concentration (IC50) is 1200 nM.

Take `CCOC(=O)c1nc(NCc2cccnc2)c2c(-c3ccc(F)cc3)noc2n1`: the 50% inhibitory concentration (IC50) was determined as 3400 nM.

For `CCOC(=O)c1nc(N2CCN(c3cccc(Cl)c3)CC2)c2c(C)noc2n1`, the IC50 was determined as 2600 nM.

As to `CCOC(=O)c1nc(NCc2cc(Br)ccc2OC)c2c(CC)noc2n1`, the IC50 worked out at 2500 nM.

Turning to `CCOC(=O)c1nc(NCCc2ccsc2)c2c(C)noc2n1`, the half-maximal inhibitory concentration (IC50) is 1800 nM.

Turning to `CCOC(=O)c1nc(NCc2cccc(C)c2)c2c(C)noc2n1`, the IC50 came out at 1100 nM.

Consider `CCOC(=O)c1nc(NCc2cc(OC)ccc2OC)c2c(CC)noc2n1`, for which the IC50 was found to be 3700 nM.

For the compound `CCOC(=O)c1nc(NCc2ccc(OCC)cc2)c2c(C)noc2n1`, the IC50 is 2000 nM.

On to `CCOC(=O)c1nc(NCc2ccccc2Cl)c2c(C)noc2n1`, for which the IC50 is 1100 nM.

For `CCOC(=O)c1nc(NCc2ccccc2F)c2c(CC)noc2n1`, the IC50 stood at 5200 nM.

With `CCOC(=O)c1nc(NCCc2ccccc2)c2c(CC)noc2n1`, the IC50 came out at 3200 nM.

Regarding `CCOC(=O)c1nc(NCc2ccc(F)cc2)c2c(CC)noc2n1`, the IC50 amounted to 3200 nM.

On to `CCOC(=O)c1nc(NCc2ccc(OC(C)C)cc2)c2c(C)noc2n1`, for which the IC50 was determined as 6500 nM.

Turning to `CCOC(=O)c1nc(NCc2ccc(SC)cc2)c2c(C)noc2n1`, the IC50 turned out to be 2600 nM.

Turning to `CCOC(=O)c1nc(NCCC(C)C)c2c(C)noc2n1`, the IC50 was 2300 nM.

As to `CCOC(=O)c1nc(NCc2ccc(C)cc2)c2c(CC)noc2n1`, the IC50 turned out to be 3800 nM.

Regarding `CCCOc1ccc(CNc2nc(C(=O)OCC)nc3onc(C)c23)cc1`, the IC50 worked out at 5700 nM.

In the case of `CCOC(=O)c1nc(NCc2ccc(Cl)cc2)c2c(CC)noc2n1`, the IC50 came to 3400 nM.

For the compound `CCOC(=O)c1nc(NCCc2ccccc2Cl)c2c(CC)noc2n1`, the IC50 is 5200 nM.

Regarding `CCOC(=O)c1nc(NCCc2ccco2)c2c(CC)noc2n1`, the IC50 was 1400 nM.

As to `CCOC(=O)c1nc(NCc2ccccc2)c2c(C)noc2n1`, the IC50 is 1800 nM.

For the compound `CCOC(=O)c1nc(NCc2cc(C)ccc2C)c2c(C)noc2n1`, the IC50 came to 1500 nM.

Turning to `CCOC(=O)c1nc(NCc2ccccc2F)c2c(C)noc2n1`, the IC50 was 1100 nM.

With `CCOC(=O)c1nc(NCCc2cccs2)c2c(CC)noc2n1`, the IC50 turned out to be 1600 nM.

Turning to `CCOC(=O)c1nc(NCCc2ccco2)c2c(C)noc2n1`, the half-inhibitory concentration (IC50) came to 2400 nM.

In the case of `CCOC(=O)c1nc(NCC(C)OC)c2c(-c3ccc(F)cc3)noc2n1` (stereo not drawn), the IC50 is 5100 nM.

Turning to `CCOC(=O)c1nc(NCc2ccccc2OC)c2c(C)noc2n1`, the IC50 was found to be 17200 nM.

On to `CCOC(=O)c1nc(NCc2ccccc2)c2c(CC)noc2n1`, for which the IC50 is 4300 nM.

Consider `CCOC(=O)c1nc(NCc2cccc(F)c2)c2c(C)noc2n1`, for which the IC50 came out at 2200 nM.

As to `CCOC(=O)c1nc(NCCc2ccc(Cl)cc2)c2c(CC)noc2n1`, the IC50 worked out at 5200 nM.
